Screens deposited in PubChem by several laboratories.
This is a sample that favours compounds with a hit; in the whole collection about 2.6% have one here.
MC4R antagonist – MC4R antagonists of cAMP signaling, primary screen, cell-based, TR-FRET, antagonist arm of biased-ligand search; MC4R-expressing cells, MTII-stimulated cAMP, LANCE TR-FRET; inhibition, % at 6.5 µM; 0.48% of 360,000 active;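 active means inhibition above its plate's cutoff, the mean of tested wells on that plate plus 3 SD, cut at about 29% in these data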
Target sequence (P32245 whole entry, looked up): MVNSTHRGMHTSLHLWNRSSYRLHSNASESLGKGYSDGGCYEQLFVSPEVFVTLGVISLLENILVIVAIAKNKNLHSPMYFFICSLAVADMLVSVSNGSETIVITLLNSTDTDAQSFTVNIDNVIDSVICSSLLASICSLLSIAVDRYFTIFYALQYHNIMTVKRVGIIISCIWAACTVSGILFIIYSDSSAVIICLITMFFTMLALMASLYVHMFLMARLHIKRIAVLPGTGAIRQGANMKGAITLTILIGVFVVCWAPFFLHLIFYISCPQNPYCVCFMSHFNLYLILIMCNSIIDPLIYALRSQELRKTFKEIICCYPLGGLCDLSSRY
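System – human MC4R-expressing U2OS cells · Also added – Melanotan II · Dosing – one concentration, 6.5 µM nominal · Timing – 30-min compound, 1-h challenge, 1-h detection, room temperature · Measured by – Eu-cAMP/anti-cAMP TR-FRET, emission 671 nm · Replicates – singlicate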
EP2 modulator – EP2 receptor modulators, cAMP readout, primary screen, cell-based, HTRF cAMP, PGE2 stimulation; induction, % at 25 µM; EP2-expressing cells, cAMP HTRF FRET, PGE2 co-stimulation; Prostaglandin E2 receptor EP2 subtype (Homo sapiens), P43116; AID 940, 2007; 0.83% of 260,000 active;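 active means compounds whose cAMP rise, as percent of the full-agonist control response, exceeds 60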;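 further: rat C6 glioma line stably carrying human EP2 under a CMV promoter; the protocol text gives 20 µM as final concentration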
Target sequence (P43116 whole entry, looked up): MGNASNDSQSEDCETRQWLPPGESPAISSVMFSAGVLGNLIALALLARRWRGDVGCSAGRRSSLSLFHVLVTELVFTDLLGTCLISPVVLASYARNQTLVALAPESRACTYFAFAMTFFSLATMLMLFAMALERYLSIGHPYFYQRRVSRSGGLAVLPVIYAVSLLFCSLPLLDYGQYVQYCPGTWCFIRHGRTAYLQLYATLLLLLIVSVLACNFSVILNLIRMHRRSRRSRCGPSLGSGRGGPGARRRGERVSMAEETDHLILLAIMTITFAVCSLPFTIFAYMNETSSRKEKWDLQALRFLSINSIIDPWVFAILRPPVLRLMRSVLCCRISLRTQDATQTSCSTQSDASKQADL
MC4R ag barr – MC4R agonists recruiting beta-arrestin, primary screen, cell-based, luminescence, agonist arm of biased-ligand search; Melanocortin receptor 4 (Homo sapiens), P32245; U2OS MC4R beta-arrestin complementation; percent of melanotan II response, DMSO zero; activation, % at 8.9 µM; 0.98% of 360,000 active;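 active means activation above a per-plate cutoff, the mean activation of sample wells on that plate plus 3 SD, cut at about 8% in these data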
EP2 antag – human EP2 receptor antagonists, primary screen, TR-FRET cAMP, C6 glioma cells. 0.52% of 260,000 active. inhibition, % at 25 µM. C6 glioma cells expressing human EP2; cells stimulated with saturating PGE2. AID 1422, 2008. Prostaglandin E2 receptor EP2 subtype (Homo sapiens), P43116;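 active means percent inhibition above 40 after rounding to a whole number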;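 further: rat C6 glioma host cells with rolipram phosphodiesterase inhibitor present; the protocol text gives 20 µM as final concentration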
Exocytosis inh – LAMP-1 surface exposure blockers, TALL-104 cells – cell-based, flow cytometry, MLPCN library, primary screen; TALL-104 LAMP-1 surface exposure; cells stimulated with thapsigargin and PMA; inhibition, % at 10 µM; 0.66% of 360,000 active; AID 651702, 2012;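 active means inhibition above about 55%, limit read from the data; inconclusive means no clear call, values can overlap the other calls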
T cell HTS – modulators of CD8 T cell-vesicle binding, primary screen, mouse 2C CD8+ T cells, flow cytometry | 0.068% of 330,000 active | 2C CD8+ T cell-vesicle binding; active compounds read low | response (vesicle binding), % at 7 µM;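 active means response, share of CD8 T cells binding vesicles, and their 90th percentile fluorescence all below set limits, cut at about 80% in these data, passing the limit was not always enough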;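 further: values below 100% mean blocked vesicle binding to the CD8+ T cells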
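Incubation: binding step 1.5 h, 37 °C, antibody labelling 20 min, ice; system: murine 2C transgenic CD8+ T lymphocytes; technique: cytometric PE anti-B7-1 and Alexa647 anti-CD8 signals after 1% paraformaldehyde fixation; also added: QL9-charged Drosophila Ld/ICAM-1/B7-1 vesicles; control set: naked versus QL9-loaded vesicles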
cAMP nonselect – nonselective cAMP signaling inhibitors, parental cells, counter-screen for MC4R biased antagonist project, cell-based, TR-FRET, U2OS, forskolin, triplicate. inhibition, % at 6.5 µM. shares compounds with MC4R antagonist. AID 602193, 2012. 26% of 1,600 active. LANCE TR-FRET;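 active means mean inhibition over triplicates above the low-control well mean plus 3 SD, set per campaign, cut at about 13% in these data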;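 further: signal is single emission at 671 nm which falls as cellular cAMP rises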
MC4R antag conf – MC4R cAMP antagonists, retest, confirmation, cell-based, TR-FRET. MC4R-expressing cells, MTII-stimulated cAMP. 27% of 1,600 active. inhibition, % at 6.5 µM. shares compounds with MC4R antagonist; in the data active means inhibition above about 29%
Numbers stand for hits; i = inactive; ? = inconclusive; nt = no result given.

SMILES	MC4R antagonist	EP2 modulator	MC4R ag barr	EP2 antag	Exocytosis inh	T cell HTS	cAMP nonselect	MC4R antag conf
O=C(O)c1cnn(-c2nc(-c3ccc(Cl)c(Cl)c3)cs2)c1C(F)(F)F	52	nt	i	nt	i	i	i	i
O=C(Nc1ccc(Cl)cc1Cl)c1cc2ccccc2o1	i	nt	i	nt	i	i	nt	nt
O=C(CCC1CCCN(Cc2ccc3c(c2)OCCO3)C1)NCc1ccccc1F (stereo not drawn)	29	i	i	i	i	i	i	i
COc1cc(CNCCc2ccc(S(N)(=O)=O)cc2)ccc1OCc1ccc(Cl)cc1	i	i	i	i	i	i	nt	nt
CC1(C)O[C@H]2CC(=O)OC[C@@]23C1CC(=O)[C@]1(C)C3CC[C@@]2(C)[C@H](c3ccoc3)OC(=O)[C@H]3O[C@]321 (stereo partly drawn)	i	nt	i	nt	i	i	nt	nt
COc1cccc(NC(=O)CCN2C(=O)c3cccc([N+](=O)[O-])c3C2=O)c1	37	nt	i	nt	i	nt	15	34
Cn1c(SCC(=O)Nc2cccc(Cl)c2)nnc1-c1ccncc1	nt	i	nt	i	nt	nt	nt	nt
O=C(Nc1cccc([N+](=O)[O-])c1)c1ccc2c(c1)C(=O)N(c1ccccn1)C2=O	35	nt	i	nt	i	i	i	i
S=c1nc[nH]c2c1[nH]c1ccc(Cl)cc12	35	61	i	i	i	i	i	i
COC(=O)c1c(N)sc(C(C)=O)c1C	i	i	i	i	i	i	nt	nt
COc1ccc(-n2nc3c(N4CCC(C(=O)NCCc5ccco5)CC4)nnc(C)c3c2C)cc1	i	nt	i	nt	i	i	nt	nt
O=C(Nc1cccc(S(=O)(=O)N2CCOCC2)c1)C1CCN(S(=O)(=O)c2ccccc2)CC1	i	nt	i	nt	i	i	nt	nt
Cc1cc(C)cc(OCC(=O)Nc2ccc(N3CCN(S(C)(=O)=O)CC3)cc2)c1	i	i	i	i	i	i	nt	nt
CCOC(=O)CC(=O)NC(C)(C)CCCCC(C)(C)NC(=O)CC(=O)OCC	29	i	i	i	i	i	i	i
COc1ccc([N+](=O)[O-])c(S(=O)(=O)c2ccccc2)n1	28.8	i	i	i	i	i	28.6	i
COc1ccc2occ(C(=O)c3ccccc3)c2c1	i	i	i	i	i	i	nt	nt
O=C(COC(=O)CNS(=O)(=O)c1c(Cl)cccc1Cl)Nc1ccccc1Sc1ccccc1	32.1	i	i	i	i	i	18.4	37.2
CCN(CC)C(=O)[C@H]1C[C@H](CC(=O)NCCCn2ccnc2)C(=O)N2CCc3c([nH]c4ccc(Cl)cc34)[C@]12C	i	nt	i	nt	i	nt	nt	nt
COc1ccc(C(=O)Nc2ccc(O)c3ccccc23)cc1	i	nt	i	nt	i	i	nt	nt
CC1CCC2(CC1)NC(=O)N(CC(=O)Nc1ccc3c(c1)OCCO3)C2=O (stereo not drawn)	i	i	i	i	i	i	nt	nt
COC(=O)CSc1[nH]c2ccc(F)cc2c1[N+](=O)[O-]	34	i	i	i	i	i	i	i
CCOC(=O)CCC(=O)Nc1ccc(S(=O)(=O)N2CCc3ccccc32)cc1	32	nt	i	nt	i	i	i	i
COc1cc(NC(=O)c2cccc3c(-c4cnn(C)c4)coc23)cc(OC)c1OC	46	nt	i	nt	i	nt	i	i
COc1ccc(Cl)cc1NC(=S)Nc1ccccc1C	29	i	i	i	i	i	i	i
O=C(c1cnc(Cl)c(Cl)c1)N1CCN(S(=O)(=O)c2ccc3ccccc3c2)CC1	36	nt	i	nt	i	nt	17	54
SMILES	MC4R antagonist	EP2 modulator	MC4R ag barr	EP2 antag	Exocytosis inh	T cell HTS	cAMP nonselect	MC4R antag conf
COc1ccc(/C=C(\NC(=O)c2ccccc2)C(=O)NNC(=O)CCN2CCOCC2)cc1	i	i	i	i	i	i	nt	nt
CCNC(=O)Cn1cc(C(F)(F)F)cc(Cl)c1=O	30.3	i	i	i	i	i	i	i
O=C(Nc1cccnc1)c1cc(-c2ccc(Br)cc2)nc2ccccc12	i	nt	i	nt	i	i	nt	nt
O=C(CNC(=O)c1ccccc1)OCc1nc2ccccc2s1	37.3	i	i	i	i	i	16.6	i
Cn1cc(-c2ccccc2C(N)=O)c(=O)c2cc(Cl)ccc21	i	i	i	i	i	i	nt	nt
O=C(OC1CCOC1=O)c1ccc(Cl)c(S(=O)(=O)N2CCCCC2)c1 (stereo not drawn)	34	i	i	i	i	i	i	i
N=C1/C(=C/c2ccc(-c3cccc(C(=O)O)c3)o2)C(=O)N=C2SC=C(c3ccccc3)N12	i	i	i	i	i	i	nt	nt
COc1ccccc1C(c1c(N)n(C)c(=O)n(C)c1=O)C(C)[N+](=O)[O-] (stereo not drawn)	i	i	i	i	i	i	nt	nt
O=C1Nc2cccc3c2N(CCC3)C2=C1CCC2	30	nt	i	nt	i	nt	i	i
O=C(CNS(=O)(=O)c1ccccc1)NNC(=O)C(Cl)Cl	29	i	i	i	i	i	i	i
COc1ccc(C[C@@H]2OC3(C=CC(=O)C=C3)O[C@H]2Cc2ccc(OC)cc2)cc1	60	nt	i	nt	96	nt	35	34
COc1cccc(NS(=O)(=O)c2ccc3[nH]cc(C(=O)NCCC(C)C)c(=O)c3c2)c1	29	nt	i	i	i	i	i	i
Cc1cccc(OCC(=O)NNC(=O)C2CCCCC2C(=O)O)c1 (stereo not drawn)	i	i	i	i	i	i	nt	nt
Cc1cc(-c2sccc2Br)nc(-n2cccc2)n1	35	65	i	i	i	nt	i	i
Cc1cccc(-c2nnn3c2nc(NCCc2ccc(S(N)(=O)=O)cc2)c2ccccc23)c1	i	i	i	i	i	i	nt	nt
CCN(CC)S(=O)(=O)c1ccc(N2CCOCC2)c(NC(=O)c2ccccc2F)c1	30	i	i	i	i	i	i	i
CCNC(=O)COC(=O)c1cc(S(=O)(=O)N2CCCc3ccccc32)ccc1Cl	33	i	i	i	i	i	25	41
CC1(c2nc3ccccc3[nH]2)CCC(=O)N1Cc1ccc(F)cc1 (stereo not drawn)	nt	nt	nt	nt	i	nt	nt	nt
O=C(CN1C(=O)C2CC=CCC2C1=O)NCc1cccs1 (stereo not drawn)	31	i	i	i	i	i	i	i
